Laboratory results from PMC5755971 (Journal of the American Chemical Society, 2017).
Where a SMILES comes first, the peptide text is derived from it. [ ]: non-standard residue; d: D form. Dolaproine = CO[C@@H]([C@@H]1CCCN1)[C@@H](C)C(=O)O; Dil = CC[C@H](C)[C@H](NC)[C@@H](CC(=O)O)OC; NMeV = CN[C@H](C(=O)O)C(C)C

What was measured:
human CD22 = details: cited from earlier work
Daudi cells [1] = assay: cytotoxicity assay for ligand-toxin conjugates; type: cell-based; details: read-out: EC50 (cytotoxicity), 72h, MTT
hCD22 [2] = target: T1, hCD22 (Homo sapiens, UniProt P20273); assay: flow cytometry competitive binding assay, Neu5Gc-PAA to hCD22-CHO cells
T1 sequence (P20273 20-847): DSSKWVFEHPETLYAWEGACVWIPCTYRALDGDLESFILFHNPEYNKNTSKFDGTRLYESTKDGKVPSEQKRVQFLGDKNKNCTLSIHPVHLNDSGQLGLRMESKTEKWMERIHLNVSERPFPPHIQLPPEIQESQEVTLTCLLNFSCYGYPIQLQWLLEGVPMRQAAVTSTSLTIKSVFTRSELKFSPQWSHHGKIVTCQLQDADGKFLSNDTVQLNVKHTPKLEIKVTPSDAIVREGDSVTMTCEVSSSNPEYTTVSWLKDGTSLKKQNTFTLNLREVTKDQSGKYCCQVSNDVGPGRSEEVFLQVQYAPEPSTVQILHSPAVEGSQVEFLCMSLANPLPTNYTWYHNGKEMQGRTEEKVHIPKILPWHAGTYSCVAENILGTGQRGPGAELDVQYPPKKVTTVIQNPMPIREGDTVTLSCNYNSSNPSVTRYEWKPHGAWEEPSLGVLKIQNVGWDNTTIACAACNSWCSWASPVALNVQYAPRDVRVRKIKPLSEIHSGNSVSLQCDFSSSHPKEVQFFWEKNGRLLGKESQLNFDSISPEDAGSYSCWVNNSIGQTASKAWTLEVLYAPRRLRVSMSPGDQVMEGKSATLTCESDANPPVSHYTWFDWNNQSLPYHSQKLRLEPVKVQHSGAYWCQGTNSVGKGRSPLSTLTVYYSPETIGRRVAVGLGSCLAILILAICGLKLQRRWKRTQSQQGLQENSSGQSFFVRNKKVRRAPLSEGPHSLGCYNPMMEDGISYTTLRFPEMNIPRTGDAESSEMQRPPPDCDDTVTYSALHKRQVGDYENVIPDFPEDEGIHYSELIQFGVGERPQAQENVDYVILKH
How it was run: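 Serial dilutions of sialoside ligands, quantified by periodate-resorcinol assay, mixed in cold HBSS/0.5% BSA with biotinylated Neu5Gcα2–6LacNAc-PAA (1 MDa, 1 μg/mL). ~10^6 hCD22-CHO cells added; 40 min, 4 °C, dark. Two washes, then streptavidin-PE (1:1000) for 30 min at 4 °C. Read by flow cytometry. Triplicate titrations; IC50 from curve fit, 0% = no polymer, 100% = polymer without competitor.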

Daudi cells [3] = assay: uptake of ligand-FITC conjugates by Daudi cells in pure mouse serum; type: cell-based; details: 60 min, 37 °C
How it was run: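 FITC-labelled ligand conjugates serially diluted and incubated with ~10^6 Daudi B cells in 100 uL pure mouse serum for 60 min at 37 °C. Cells washed twice in HBSS; uptake read by flow cytometry and curve-fitted.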

hCD22 [4] = target: T1, hCD22; details: equilibrium dialysis at 4° C; cited from earlier work

Compound: CC(=O)NC1C(O)CC(O)(C(=O)O)OC1C(O)C(O)CNC(=O)c1ccc(-c2ccccc2)cc1 (stereo not shown) [1a, 9-N-biphenyl carboxamide-Neu5Ac]
- affinity for human CD22 (human CD22): low micromolar range

Compound: O=C(CF)N[C@H]1[C@H]([C@H](O)[C@H](O)CNC(=O)c2cccc(Oc3ccccc3)c2)OC(O)(C(=O)O)C[C@@H]1O (stereo partly shown) [1c, 9-N-m-phenoxybenzamide-Neu5FAc]
- affinity for human CD22 (human CD22): low micromolar range

Compound: CC[C@H](C)[C@@H]([C@@H](CC(=O)N1CCC[C@H]1[C@H](OC)[C@@H](C)C(=O)N[C@@H](Cc1ccccc1)C(=O)O)OC)N(C)C(=O)[C@@H](NC(=O)[C@@H](NC)C(C)C)C(C)C [MMAF, monomethyl auristatin F] (H-[NMeV]V[Dil][Dolaproine]F-OH)
- EC50 (Daudi cells [1]): 0.2 µM

Compound: CC(=O)NC1C(NC(=O)C[C@H](NC(=O)[C@H](C)NC(=O)[C@@H](NC(=O)[C@@H](N)CCCCN)C(C)C)C(=O)N[C@@H](CCCCN)C(=O)N[C@H](C(=O)O)[C@@H](C)O)OC(CO)C(OC2OC(CO)C(OC3OC(COC4OC(CO)C(O)C(O)C4OC4OC(CO)C(OC5OC(COC6(C(=O)[O-])CC(O)C(NC(C)=O)C([C@H](O)[C@H](O)CO)O6)C(O)C(O)C5O)C(O)C4NC(C)=O)C(O)C(OC4OC(CO)C(O)C(O)C4OC4OC(CO)C(OC5OC(COC6(C(=O)[O-])CC(O)C(NC(C)=O)C([C@H](O)[C@H](O)CO)O6)C(O)C(O)C5O)C(O)C4NC(C)=O)C3O)C(O)C2NC(C)=O)C1O.[Na+].[Na+] (stereo partly shown) [SGP]
- fold higher binding affinity for hCD22 compared to the monovalent ligand (6′SLN) (hCD22 [2]): three-fold higher
- binding/uptake by Daudi cells (Daudi cells [3]): weak or no binding/uptake

Compound: Neu5Acα2–6Galβ1–4GlcNAc [6′SLN]
- Kd (hCD22 [4]): 32 µM
- IC50 (hCD22 [2]; competition with Neu5Gc-PAA, 40 min, 4 °C): 62 µM
